Assay results pooled from the literature.
Compare with care: the assays were run in different laboratories.
MTOR: Serine/threonine-protein kinase mTOR (MTOR, Homo sapiens, UniProt P42345)
HSP90B1: Endoplasmin (HSP90B1, Canis lupus familiaris, UniProt P41148)
LYZ: Lysozyme C (LYZ, Gallus gallus, UniProt P00698)
SMARCA2 bromodomain: SWI/SNF-related matrix-associated actin-dependent regulator of chromatin subfamily A member 2, bromodomain (SMARCA2, Homo sapiens, UniProt P51531)

Cc1nc(NC(=O)N2CCC[C@H]2C(N)=O)sc1-c1ccnc(C(C)(C)C(F)(F)F)c1 — Kd (MTOR; binding; competition with immobilised ligand): 0.645 µM
COCCOCCc1c(C)c2cc(OC)c(O)c(C=O)c2oc1=O — Kd (Serine/threonine-protein kinase/endoribonuclease IRE1 (Mus musculus, UniProt Q9EQY0, N772Y); binding): 0.84 µM
COC(=O)c1c(O)cc(O)c(Cl)c1CCC(=O)Nc1ccc(Br)cc1 — Kd (HSP90B1; ligand displacement; FP): 1.5 µM
CC(=O)N[C@H]1[C@H](O[C@H]2[C@H](O)[C@@H](NC(C)=O)C(O)O[C@@H]2CO)O[C@H](CO)[C@@H](O[C@@H]2O[C@H](CO)[C@@H](O)[C@H](O)[C@H]2NC(C)=O)[C@@H]1O (some centres unmarked) — Kd (LYZ; binding; pH 7.4): 6.2 µM
COC(=O)c1c(O)cc(O)c(Cl)c1CCC(=O)Nc1nccs1 — Kd (HSP90B1; ligand displacement; FP): 1.08 µM
Cc1ncsc1-c1ccc(CNC(=O)[C@@H]2C[C@H](O)CN2C(=O)[C@@H](NC(=O)C2(F)CC2)C(C)(C)C)c(OCCOc2ccc(CN3CCN(c4cc(-c5ccccc5O)nnc4N)CC3)cc2)c1 — Kd (SMARCA2 bromodomain; binding; SPR): 1.1 µM
CC1(C)[C@@H]2CC[C@@]1(C)C(=O)C2 — Kd (Camphor 5-monooxygenase (camC, Pseudomonas putida, UniProt P00183); binding; ITC): 1.2 µM
Cc1cc2nc3c(=O)[nH]c(=O)nc-3n(C[C@H](O)[C@H](O)[C@H](O)COP(=O)(O)OP(=O)(O)OC[C@H]3O[C@@H](n4cnc5c(N)ncnc54)[C@H](O)[C@@H]3O)c2cc1C — Kd (DAZ-associated protein 1 (Homo sapiens, UniProt Q96EP5); binding; lysate): 0.007 µM
c1cncc(-c2cccc(Nc3nccc(NC4CCCCC4)n3)c2)c1 — Kd (Non-receptor tyrosine-protein kinase TYK2, JH1 (TYK2, Homo sapiens, UniProt P29597); binding; competition with immobilised ligand): 0.35 µM
CCCN1CCN(c2ccc(-c3cncc(Cl)c3N3CCC4(CCNC4=O)CC3)cc2)CC1 — Kd (Protein kinase C delta type (PRKCD, Homo sapiens, UniProt Q05655); cell-free assay; lysate): 3.47 µM
Cc1ncsc1-c1ccc(CNC(=O)[C@@H]2C[C@@H](O)CN2C(=O)[C@@H](NC(=O)C2(F)CC2)C(C)(C)C)c(OCCOCCOCCN2CCN(c3cc(-c4ccccc4O)nnc3N)CC2)c1 — Kd (SMARCA2 bromodomain; binding; SPR): 4.5 µM
CCN(CC)CCCC(C)Nc1c2ccc(Cl)cc2nc2ccc(OC)cc12 (centres unmarked) — Kd (LYZ; binding; fluorescence): 4.7 µM
COC(=O)c1c(O)cc(O)c(Cl)c1CCC(=O)Nc1ccccc1Cl — Kd (HSP90B1; ligand displacement; FP): 1.85 µM
C=CC(=O)N1CCC(C(=O)NCC(=O)N2CCN(c3nc(-c4cnc(N)nc4C(F)F)nc(N4CCOCC4)n3)CC2)CC1 — Kd (MTOR; binding; competition with immobilised ligand): 0.032 µM
NC(=O)c1ccc(-c2nc(-c3ccc4c(c3)OCO4)c(-c3ccccn3)[nH]2)cc1 — Kd (Epidermal growth factor receptor (EGFR, Homo sapiens, UniProt P00533); binding): > 10 µM
CC(C)Nc1ccnc(Nc2cccc(-c3cccnc3)c2)n1 — Kd (Non-receptor tyrosine-protein kinase TYK2, JH2 (TYK2, Homo sapiens, UniProt P29597); binding; competition with immobilised ligand): 0.21 µM
CC(=O)N[C@H]1[C@H](O[C@H]2[C@H](O)[C@@H](NC(C)=O)C(O)O[C@@H]2CO)O[C@H](CO)[C@@H](O[C@@H]2O[C@H](CO)[C@@H](O)[C@H](O)[C@H]2NC(C)=O)[C@@H]1O (some centres unmarked) — Kd (Chitotriosidase-1 (Homo sapiens, UniProt Q13231); binding): 3100 µM
